For 35 molecules, Response and Ki results are on record in ChEMBL document CHEMBL1129636 (J Med Chem, 1996).

The term Ki denotes the equilibrium dissociation constant of an inhibitor or competing ligand from its target. A high value points to a looser hold on the target.

Assay [1] deals with T1, Glutamate receptor ionotropic, kainate 2 (Homo sapiens, UniProt Q13002). In words: Electrophysiological activity at 10 uM domoate from HEK293 cells transfected with Ionotropic glutamate receptor kainate 2. Type of assay: functional, cell-based. The essentials:
(§1)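 Whole-cell voltage clamp (tight-seal patch clamp) of HEK293 line EAA4-9 stably expressing human GluR6, with cells plated on glass coverslips. Bath: NaCl 138, CaCl2 5, MgCl2 1, KCl 5, HEPES 10, glucose 10 mM, pH 7.4. Pipette: KCl 140, MgCl2 1, HEPES 10, EGTA 0.1 mM, pH 7.2. Test agonist at 1, 10 or 30 uM by bath perfusion with 2.5 uM concanavalin A. Inward current expressed as percent of the response to 1 uM domoate.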

For assay [2], the target named is Glutamate receptor ionotropic, kainate 2 (Rattus norvegicus, UniProt P42260). The experiment in a line: Inhibition of [3H]kainate binding at rat forebrain ionotropic glutamate receptor kainate 2.
Sequence of Glutamate receptor ionotropic, kainate 2 (Rattus norvegicus, UniProt P42260) (P42260 whole entry): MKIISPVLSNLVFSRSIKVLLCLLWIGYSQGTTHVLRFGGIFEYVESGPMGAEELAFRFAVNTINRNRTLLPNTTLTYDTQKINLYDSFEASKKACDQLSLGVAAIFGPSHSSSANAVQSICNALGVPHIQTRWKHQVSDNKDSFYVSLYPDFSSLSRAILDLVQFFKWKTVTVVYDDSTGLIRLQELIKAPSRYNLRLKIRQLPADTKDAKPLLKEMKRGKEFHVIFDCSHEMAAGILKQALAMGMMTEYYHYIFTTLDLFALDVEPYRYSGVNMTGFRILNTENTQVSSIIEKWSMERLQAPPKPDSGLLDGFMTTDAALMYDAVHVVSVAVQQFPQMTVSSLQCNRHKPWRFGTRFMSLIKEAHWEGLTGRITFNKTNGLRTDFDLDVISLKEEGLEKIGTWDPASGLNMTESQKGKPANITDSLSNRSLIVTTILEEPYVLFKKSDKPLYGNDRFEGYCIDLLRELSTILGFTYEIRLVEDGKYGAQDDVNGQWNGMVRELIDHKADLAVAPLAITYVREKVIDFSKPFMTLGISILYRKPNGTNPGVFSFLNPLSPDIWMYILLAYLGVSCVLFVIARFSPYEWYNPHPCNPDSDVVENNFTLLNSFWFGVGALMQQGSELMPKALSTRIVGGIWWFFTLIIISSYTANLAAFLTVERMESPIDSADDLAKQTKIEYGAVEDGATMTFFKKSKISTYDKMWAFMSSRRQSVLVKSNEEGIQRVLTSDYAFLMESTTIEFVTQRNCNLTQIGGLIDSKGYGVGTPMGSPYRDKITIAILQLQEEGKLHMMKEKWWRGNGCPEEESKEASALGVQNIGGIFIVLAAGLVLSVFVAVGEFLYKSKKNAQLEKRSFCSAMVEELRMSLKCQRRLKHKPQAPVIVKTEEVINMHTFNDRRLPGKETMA
The target of assay [3] is T1, Glutamate receptor ionotropic, kainate 2. The experiment in a line: Electrophysiological activity at 30 uM domoate from HEK293 cells transfected with ionotropic glutamate receptor kainate 2. It is filed as functional, cell-based. Summed up:
as §1

The target is the same in assay [4]. The experiment in a line: Inhibition of [3H]kainate binding at ionotropic glutamate receptor kainate 2. The essentials:
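Frozen EAA4-9 cells (HEK293 stably expressing human GluR6) lysed in ice-cold water and pelleted at 50000g. Membranes washed in 50 mM Tris-HCl, pH 7.5 at 5 °C, to remove glutamate. Nonspecific binding defined with 1 mM L-glutamate, and bound ligand separated by centrifugation. Ki reported.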

Assay [5] shares this target. The experiment in a line: Electrophysiological activity at 1 uM domoate from HEK293 cells transfected with ionotropic glutamate receptor kainate 2. It is filed as functional, cell-based. The essentials: as §1

Each structure is given as a SMILES string.

T1 sequence (Q13002 whole entry, the tested form may be a part): as the sequence (P42260 whole entry) above, with S5F, V7I, L11P, S14R, S16T, I17V, V19L, V494A counted along it

In the case of `C=C(c1cc(C)cc(C)c1)[C@H]1CN[C@H](C(=O)O)[C@H]1CC(=O)O`, the Response in assay [1] came to 73%; in assay [3] it was 108%; in assay [5], 23%. In addition, the values for the Ki in assay [2] and in assay [4] were 0.0095 µM and 0.169 µM, respectively.
`C=C(c1ccccc1)[C@H]1CN[C@H](C(=O)O)[C@H]1CC(=O)O`: the Response in assay [1] was determined as 81%; in assay [3], 80%; in assay [5], 48%. The figures for the Ki in assay [2] and in assay [4] were 0.0016 µM and 0.0298 µM, respectively.
For `CC(c1cccc(-c2ccccc2)c1)[C@H]1CN[C@H](C(=O)O)[C@H]1CC(=O)O` (some centres undefined), the Response turned out to be 14% in assay [1], 16% in assay [3] and 12% in assay [5]. Also, the Ki in assay [4] was over 10 µM.
As to `C=C(c1ccc(C(C)(C)C)cc1)[C@H]1CN[C@H](C(=O)O)[C@H]1CC(=O)O`, the Response is 31% in assay [1], 46% in assay [3] and 8% in assay [5]. For the same molecule, the Ki in assay [2] is 0.0185 µM; in assay [4] it was 0.263 µM.
`C=C(c1cccc(-c2ccccc2)c1)[C@@H]1CN[C@H](C(=O)O)[C@H]1CC(=O)O`: the Response in assay [1], in assay [3] and in assay [5] was 0% throughout. In assay [4], affinity was put at a Ki of 3.11 µM.
For `C=C(c1ccc(CC)cc1)[C@H]1CN[C@H](C(=O)O)[C@H]1CC(=O)O`, the Response in assay [1] was determined as 63%; in assay [3], 73%; in assay [5], 22%. The Ki in assay [2] is 0.0077 µM; in assay [4], 0.0822 µM.
Take `C=C(c1ccc(OCCCCCc2ccccc2)cc1)[C@H]1CN[C@H](C(=O)O)[C@H]1CC(=O)O`: the Response is 13% in assay [1], 27% in assay [3] and 0% in assay [5]. The Ki in assay [2] worked out at 0.126 µM; in assay [4] it was 1.3 µM.
Regarding `C=C(c1ccc(C)cc1)[C@H]1CN[C@H](C(=O)O)[C@H]1CC(=O)O`, the Response was 72% in assay [1], 76% in assay [3] and 61% in assay [5]. The inhibitory constant (Ki) in assay [2] turned out to be 0.0026 µM; in assay [4] it was 0.0411 µM.
For `C=C(c1ccc(CCCC)cc1)[C@H]1CN[C@H](C(=O)O)[C@H]1CC(=O)O` the same measures were 57%, 63%, 11%, 0.0048 µM and 0.146 µM.
Regarding `C=C(c1cccc(-c2ccccc2)c1)[C@H]1CN[C@H](C(=O)O)[C@H]1CC(=O)O`, the Response in assay [1] turned out to be 98%; in assay [3], 103%; in assay [5], 65%. For the same molecule, the results for the Ki in assay [2] and in assay [4] were 0.0021 µM and 0.0906 µM, respectively.
On to `C=C(c1ccc(Cl)cc1)[C@H]1CN[C@H](C(=O)O)[C@H]1CC(=O)O`, for which the Response in assay [1] was found to be 78%; in assay [3] it was 83%; in assay [5] it was 52%. Moreover, the Ki in assay [2] was 0.0039 µM; in assay [4], 0.0317 µM.
Regarding `C=C(c1ccc(OCCc2ccccc2)c(OC)c1)[C@H]1CN[C@H](C(=O)O)[C@H]1CC(=O)O`, the results for the Response in assay [1], in assay [3] and in assay [5] were 20%, 44% and 2%, respectively. Also, the Ki in assay [4] turned out to be 1.28 µM.
For `C=C(c1ccc(-c2ccccc2)cc1)[C@H]1CN[C@H](C(=O)O)[C@H]1CC(=O)O`, the results for the Response in assay [1], in assay [3] and in assay [5] were 58%, 66% and 36%, respectively. Further, the Ki in assay [2] was 0.0091 µM; in assay [4], 0.131 µM.
Regarding `C=C(c1cccc(OCCC(c2ccccc2)c2ccccc2)c1)[C@@H]1CN[C@H](C(=O)O)[C@H]1CC(=O)O`, the Response in assay [1], in assay [3] and in assay [5] was 0% in each case. Also, the inhibition constant (Ki) in assay [2] was 3 µM; in assay [4], over 10 µM.
Turning to `C=C(c1ccc(OCCCC)cc1)[C@H]1CN[C@H](C(=O)O)[C@H]1CC(=O)O`, the Response in assay [1] was determined as 86%; in assay [3], 99%; in assay [5] it was 33%. Also, the Ki in assay [2] stood at 0.0028 µM; in assay [4], 0.147 µM.
As to `C=C(c1ccc(CCC)cc1)[C@H]1CN[C@H](C(=O)O)[C@H]1CC(=O)O`, the Response in assay [1] worked out at 54%; in assay [3] it was 66%; in assay [5] it was 24%. In addition, the values for the Ki in assay [2] and in assay [4] were 0.0036 µM and 0.147 µM, respectively.
As for `C=C(c1ccc(OCCc2ccccc2)c(C)c1)[C@H]1CN[C@H](C(=O)O)[C@H]1CC(=O)O`, the figures for the Response in assay [1], in assay [3] and in assay [5] were 64%, 71% and 12%, respectively. The molecule also registered a Ki in assay [4] of 0.129 µM.
Take `C=C(C)c1ccc(C(=C)[C@H]2CN[C@H](C(=O)O)[C@H]2CC(=O)O)cc1`: the Response in assay [1] turned out to be 61%; in assay [3], 66%; in assay [5], 17%. For the same molecule, the Ki in assay [2] amounted to 0.0036 µM; in assay [4], 0.132 µM.
For `C=C(c1ccc(Oc2ccccc2)cc1)[C@H]1CN[C@H](C(=O)O)[C@H]1CC(=O)O` the same measures were 59%, 62%, 15%, 0.0119 µM and 0.21 µM.
Consider `C=C(c1cccc(C)c1)[C@H]1CN[C@H](C(=O)O)[C@H]1CC(=O)O`, for which the Response worked out at 75% in assay [1], 74% in assay [3] and 29% in assay [5]. Besides, the inhibitory constant (Ki) stood at 0.0022 µM in assay [2] and 0.123 µM in assay [4].
`C=C(c1ccc(F)c(C)c1)[C@H]1CN[C@H](C(=O)O)[C@H]1CC(=O)O`: the values for the Response in assay [1], in assay [3] and in assay [5] were 76%, 100% and 38%, respectively. Further, the Ki in assay [2] was determined as 0.0019 µM; in assay [4], 0.0543 µM.
On to `C=C(c1ccc(C)c(C)c1)[C@H]1CN[C@H](C(=O)O)[C@H]1CC(=O)O`, for which the Response in assay [1] amounted to 89%; in assay [3], 98%; in assay [5], 50%. Moreover, the inhibition constant (Ki) in assay [2] is 0.0023 µM; in assay [4] it was 0.108 µM.
For `C=C(CC)c1ccc(C(=C)[C@H]2CN[C@H](C(=O)O)[C@H]2CC(=O)O)cc1`, the results for the Response in assay [1], in assay [3] and in assay [5] were 38%, 52% and 15%, respectively. Moreover, the Ki in assay [2] came to 0.009 µM; in assay [4] it was 0.288 µM.
In the case of `C=C(C)c1ccc(C(=C)[C@@H]2CN[C@H](C(=O)O)[C@H]2CC(=O)O)cc1`, the Ki in assay [2] was 5.4 µM; in assay [4], 2.3 µM.
Turning to `C=C(C)[C@H]1CN[C@H](C(=O)O)[C@H]1CC(=O)O`, the values for the Response in assay [1], in assay [3] and in assay [5] were 85%, 101% and 39%, respectively.
For the molecule `C=C(c1cccc(OC)c1)[C@H]1CN[C@H](C(=O)O)[C@H]1CC(=O)O`, the figures for the Response in assay [1], in assay [3] and in assay [5] were 77%, 87% and 46%, respectively. The Ki in assay [2] came out at 0.0035 µM; in assay [4], 0.0935 µM.
As to `C=C(c1ccccc1)[C@@H]1CN[C@H](C(=O)O)[C@H]1CC(=O)O`, the Response entry in assay [1], in assay [3] and in assay [5] was “Neurotoxic” throughout. Besides, the values for the Ki in assay [2] and in assay [4] were 0.23 µM and 6.97 µM, respectively.
In the case of `C=C(c1ccc(OC)cc1)[C@H]1CN[C@H](C(=O)O)[C@H]1CC(=O)O`, the Response amounted to 76% in assay [1], 82% in assay [3] and 37% in assay [5]. Besides, the Ki is 0.0039 µM in assay [2] and 0.0574 µM in assay [4].
Take `C=C(c1ccc(OCCCCC)c(C)c1)[C@H]1CN[C@H](C(=O)O)[C@H]1CC(=O)O`: the figures for the Response in assay [1], in assay [3] and in assay [5] were 46%, 58% and 17%, respectively. In assay [4], the Ki was 0.663 µM.
For the molecule `CC(c1ccccc1)[C@H]1CN[C@H](C(=O)O)[C@H]1CC(=O)O` (some centres undefined), the Response in assay [1], in assay [3] and in assay [5] was 0% in each case. The same molecule came in with a Ki in assay [4] of over 10 µM.
As to `C=C(c1cccc(OCCc2ccccc2)c1)[C@H]1CN[C@H](C(=O)O)[C@H]1CC(=O)O`, the values for the Response in assay [1], in assay [3] and in assay [5] were 43%, 70% and 6%, respectively. The Ki in assay [2] turned out to be 0.016 µM; in assay [4], 0.667 µM.
For the molecule `C=C(c1ccc(F)cc1)[C@H]1CN[C@H](C(=O)O)[C@H]1CC(=O)O`, the Response was determined as 76% in assay [1], 78% in assay [3] and 43% in assay [5]. Further, the Ki was found to be 0.0027 µM in assay [2] and 0.0384 µM in assay [4].
On to `C=C(c1ccc(OCCc2ccccc2)cc1)[C@H]1CN[C@H](C(=O)O)[C@H]1CC(=O)O`, for which the Response in assay [1] was determined as 52%; in assay [3], 66%; in assay [5], 16%. In addition, the Ki in assay [2] was found to be 0.0062 µM; in assay [4] it was 0.126 µM.
In the case of `C=C(c1cccc(OCCCC)c1)[C@H]1CN[C@H](C(=O)O)[C@H]1CC(=O)O`, the Response in assay [1] is 8%; in assay [3], 40%; in assay [5], 5%. The Ki in assay [2] is 0.0233 µM; in assay [4], 0.275 µM.
`C=C(c1cccc(OCCC(c2ccccc2)c2ccccc2)c1)[C@H]1CN[C@H](C(=O)O)[C@H]1CC(=O)O`: the Response in assay [1] was 6%; in assay [3], 14%; in assay [5] it was 3%. Moreover, the Ki in assay [2] is 0.21 µM; in assay [4], 2.42 µM.
